Source: ChEMBL document CHEMBL3352191, “Synthesis of sulfonamides with effective inhibitory action against Porphyromonas gingivalis γ-carbonic anhydrase” (Bioorg Med Chem Lett, 2014)

Assay: Inhibition of Porphyromonas gingivalis gamma-carbonic anhydrase expressed in Escherichia coli preincubated for 15 mins by stopped flow CO2 hydration assay
How it was run: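 CO2 hydration followed by stopped-flow with phenol red (0.2 mM) read at 557 nm. Buffer was 20 mM Hepes pH 7.4 with 20 mM NaBF4 for ionic strength, and CO2 was 1.7–17 mM. Initial rates came from ≥6 traces of the first 5–10% of reaction over 10–100 s, with uncatalyzed rate subtracted. Inhibitor was diluted in water from 10 mM stock and preincubated with enzyme 15 min at rt. KI came from nonlinear least squares plus Cheng–Prusoff, mean of ≥3 determinations.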
For `CC(=O)NC(CCCCNC(=O)OC(C)(C)C)C(=O)NCc1ccc(S(N)(=O)=O)cc1` (stereo not given), the Ki was 89 nM.
Work on `COC(=O)C(CCCCNC(=O)OCc1ccccc1)NC(=O)c1ccc(S(N)(=O)=O)cc1` (stereo not given) yielded a Ki of 85.4 nM.
For `CC(C)(C)OC(=O)NCCCC(=O)Nc1cccc(S(N)(=O)=O)c1`, the Ki was 1240 nM.
In the case of `CC(=O)NC(CCCCNC(=O)OC(C)(C)C)C(=O)Nc1cccc(S(N)(=O)=O)c1` (stereo not given), the Ki is reported as 54.2 nM.
For `CC(C)(C)OC(=O)/N=C(\NCCCC(=O)NCCc1ccc(S(N)(=O)=O)cc1)NC(=O)OC(C)(C)C`, the Ki was 90.6 nM.
`CC(C)(C)OC(=O)/N=C(\NCCCC(=O)NCc1ccc(S(N)(=O)=O)cc1)NC(=O)OC(C)(C)C` showed a Ki of 74 nM.
Molecule `NCCCC(=O)NCc1ccc(S(N)(=O)=O)cc1` has a Ki of 42.7 nM.
In the case of `CC(=O)NC(CCCCN/C(=N/C(=O)OC(C)(C)C)NC(=O)OC(C)(C)C)C(=O)NCCc1ccc(S(N)(=O)=O)cc1` (stereo not given), the Ki is reported as 60.8 nM.
`CC(=O)NC(CCCCN/C(=N/C(=O)OC(C)(C)C)NC(=O)OC(C)(C)C)C(=O)NCc1ccc(S(N)(=O)=O)cc1` (stereo not given) gave a Ki of 77.6 nM.
With `CC(=O)NC(CCCCNC(=O)OC(C)(C)C)C(=O)NCCc1ccc(S(N)(=O)=O)cc1` (stereo not given) the Ki was 312 nM.
`NCCCC(=O)NCCc1ccc(S(N)(=O)=O)cc1` showed a Ki of 65.9 nM.
In the case of `CC(=O)NC(CCCCN)C(=O)NCCc1ccc(S(N)(=O)=O)cc1` (stereo not given), the Ki is reported as 70.5 nM.
In the case of `CC(C)(C)OC(=O)NCCCC(=O)Nc1ccc(S(N)(=O)=O)cc1`, the Ki is reported as 56 nM.
With `N=C(N)NCCCC(=O)NCc1ccc(S(N)(=O)=O)cc1` the Ki was 887 nM.
With `N=C(N)NCCCC(=O)NCCc1ccc(S(N)(=O)=O)cc1` the Ki was 40.1 nM.
Molecule `CC(C)(C)OC(=O)NCCCC(=O)NCCc1ccc(S(N)(=O)=O)cc1` has a Ki of 233 nM.
For `CC(=O)NC(CCCCNC(=N)N)C(=O)NCCc1ccc(S(N)(=O)=O)cc1` (stereo not given), the Ki was 370 nM.
Work on `CC(=O)NC(CCCCNC(=N)N)C(=O)NCc1ccc(S(N)(=O)=O)cc1` (stereo not given) yielded a Ki of 80.7 nM.
Molecule `CC(=O)NC(CCCCN)C(=O)NCc1ccc(S(N)(=O)=O)cc1` (stereo not given) has a Ki of 74.1 nM.
With `CC(C)(C)OC(=O)NCCCC(=O)NCc1ccc(S(N)(=O)=O)cc1` the Ki was 490 nM.
